Laboratory results published in ChEMBL document CHEMBL4699552, “Paecilosetin Derivatives as Potent Antimicrobial Agents from Isaria farinosa” (J Nat Prod, 2020).

Key:
Escherichia coli = assay: Antimicrobial activity against Escherichia coli ATCC 25922 assessed as reduction in microbial growth after 24 hrs by microdilution method; assay type: functional
How it was run: (§1)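 Bacterial MICs by CLSI M7 broth microdilution on ATCC strains. Concentrations ran from 256 to 0.5 µg/mL, with 24 h incubation at 35 °C. MIC is the lowest concentration with no visible growth. Duplicate assays.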

Trichophyton rubrum = assay: Antifungal activity against Trichophyton rubrum SNB-TR1 assessed as reduction in microbial growth after 5 days by microdilution method; assay type: functional; conditions: SNB-TR1, 120 h, time 5 day
How it was run: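 CLSI M38 broth microdilution on a clinical dermatophyte isolate. Serial dilutions from 256 to 0.5 µg/mL, incubated at 35 °C and read after 5 days. MIC is the lowest concentration preventing visible growth. Run in duplicate.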

MRC5 = assay: Cytotoxicity against human MRC5 cells assessed as reduction in cell viability after 72 hrs by CellTiter Glo assay; assay type: cell-based; conditions: MRC5, 72 h
How it was run: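 Lung fibroblasts from ATCC, grown in DMEM with 10% FCS and 1% glutamine at 37 °C under 5% CO2, were seeded at 3 × 10^3 cells/well. After 24 h they were dosed at 10 final concentrations by serial dilution in medium, with vehicle controls. After 72 h, viability was read by CellTiter Glo luminescence (15 min). Triplicate runs; IC50 from four- or five-parameter logistic fits.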

Staphylococcus aureus [1] = assay: Antimicrobial activity against methicillin-resistant Staphylococcus aureus ATCC 33591 assessed as reduction in microbial growth after 24 hrs by microdilution method; assay type: functional
How it was run: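 Broth microdilution per CLSI M7; test range 256 to 0.5 µg/mL; plates incubated at 35 °C and read at 24 h for bacteria; MIC taken as lowest concentration preventing visible growth in the wells; run in duplicate.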

Candida albicans [2] = assay: Antifungal activity against Candida albicans ATCC 10231 assessed as reduction in microbial growth after 48 h by microdilution method; conditions: ATCC 10231, 48 h
Staphylococcus aureus [3] = assay: Antimicrobial activity against methicillin-sensitive Staphylococcus aureus ATCC 29213 assessed as reduction in microbial growth after 24 hrs by microdilution method; assay type: functional; how it was run: as §1
Candida albicans [4] = assay: Antifungal activity against Candida albicans ATCC 10231 assessed as reduction in microbial growth after 5 days by microdilution method; assay type: functional; conditions: ATCC 10231, 120 h, time 5 day

Row | Compound | MIC (Escherichia coli) | MIC (Trichophyton rubrum) | IC50 (MRC5) | MIC (Staphylococcus aureus [1]) | MIC (Candida albicans [2]) | MIC (Staphylococcus aureus [3]) | MIC (Candida albicans [4])
1 | C/C=C/[C@@H]1C=C[C@@H]2C[C@H](C)CC[C@H]2[C@]1(C)/C(O)=C1\C(=O)N[C@@H]([C@H](C)O)C1=O | > 256 µg/mL | 32 µg/mL | 40 µM | 2 µg/mL | 16 µg/mL | 2 µg/mL | –
2 | C/C=C1\NC(=O)C(C(=O)[C@@]2(C)[C@@H]3CC[C@@H](CO)C[C@H]3C=C[C@H]2/C=C/C)=C1O | > 256 µg/mL | > 256 µg/mL | 106 µM | 128 µg/mL | > 256 µg/mL | 64 µg/mL | –
3 | Cc1onc(-c2ccccc2)c1C(=O)N[C@@H]1C(=O)N2[C@@H]1SC(C)(C)[C@@H]2C(=O)O [OXACILLIN] | – | – | – | – | – | 0.25 µg/mL | –
4 | C/C=C/[C@@H]1C=C[C@@H]2C[C@H](CO)CC[C@H]2[C@]1(C)/C(O)=C1\C(=O)N[C@@H]([C@H](C)O)C1=O | 256 µg/mL | > 256 µg/mL | – | > 256 µg/mL | > 256 µg/mL | > 256 µg/mL | –
5 | C/C=C1\NC(=O)C(C(=O)[C@@]2(C)[C@@H]3CC[C@@H](C)C[C@H]3C=C[C@H]2/C=C/C)=C1O | > 256 µg/mL | 32 µg/mL | 24.2 µM | 1 µg/mL | 32 µg/mL | 2 µg/mL | –
6 | GENTAMICIN | 8 µg/mL | – | – | – | – | – | –
7 | C/C=C/[C@@H]1C=C[C@@H]2C[C@H](C)CC[C@H]2[C@]1(C)/C(O)=C1\C(=O)N[C@@H]([C@@H](C)O)C1=O | > 256 µg/mL | 64 µg/mL | 50.3 µM | 16 µg/mL | 128 µg/mL | 8 µg/mL | –
8 | C/C=C/[C@@H]1C=C[C@@H]2C[C@H](CO)CC[C@H]2[C@]1(C)/C(O)=C1\C(=O)N[C@@H]([C@@H](C)O)C1=O | > 256 µg/mL | > 256 µg/mL | – | > 256 µg/mL | > 256 µg/mL | > 256 µg/mL | –
9 | OC(Cn1cncn1)(Cn1cncn1)c1ccc(F)cc1F [FLUCONAZOLE] | – | 4 µg/mL | – | – | – | – | 1 µg/mL
